The values below come from PMC3206492 (Journal of the American Chemical Society, 2011).

For this assay, the system named is PBP1b. As to the kind of experiment: In vitro PBP1b transglycosylase assay. The format is biochemical, Escherichia coli. Conditions: peptide up to 200 μM. The essentials: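 E. coli PBP1b glycan polymerization with heptaprenyl lipid II substrate at 4 μM, run with and without test peptide. Peptidoglycan formation was monitored, and IC50 is the peptide concentration giving half-maximal inhibition of PBP1b activity.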
Turning to lactocin S, the “inhibition of lipid II polymerization at concentrations up to 200 μM” value is given as “did not demonstrate any inhibitory activity”.
Take sublancin: the “inhibition of lipid II polymerization at concentrations up to 200 μM” value was “did not inhibit”.
With epilancin 15X the entry was “did not demonstrate any inhibitory activity”.
